Reference: ChEMBL document CHEMBL5120943, “Discovery of Novel Pyrazolopyrimidines as Potent, Selective, and Orally Bioavailable Inhibitors of ALK2” (ACS Med Chem Lett, 2022)
pIC50: −log10 of the molar value. Each block holds one compound with its values, some of them ahead of it. Activity calls are given as the source filed them. The calls are words filed in the database; no cut-off is given here.

Legend:
[1] = Half life in Sprague-Dawley rat at 3 mg/kg, po or 1 mg/kg, iv measured upto 24 hrs post dose by LC/MS/MS analysis; assay type: ADME, organism-based; conditions: in vivo
[2] = Volume of distribution at steady state in Sprague-Dawley rat at 3 mg/kg, po or 1 mg/kg, iv measured upto 24 hrs post dose by LC/MS/MS analysis; assay type: ADME, organism-based; conditions: in vivo
[3] = Metabolic stability in human liver microsomes assessed as intrinsic clearance at 1uM and measured upto 30 mins in presence of NADPH by LC/MS analysis; assay type: ADME, Microsome; conditions: read-out: CLH (converted)
[4] = Cmax in Sprague-Dawley rat at 3 mg/kg, po measured upto 24 hrs post dose by LC/MS/MS analysis; assay type: ADME, organism-based; design: dose 3 mg/kg, time < 24 hrs, route po; conditions: in vivo
Hepcidin = target: T1, Hepcidin (Homo sapiens, UniProt P81172); assay: Inhibition of Hepcidin in human Huh-7 cells assessed as inhibition of BMP-7 induced hepcidin production incubated for 16 to 24 hrs by ELISA method; assay type: cell-based
T1 sequence (P81172 whole entry): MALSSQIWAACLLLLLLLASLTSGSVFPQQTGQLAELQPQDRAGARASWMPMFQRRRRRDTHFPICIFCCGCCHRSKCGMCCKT
Outline: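 Huh7 liver cells were stimulated with BMP7. Inhibition of secreted hepcidin was measured and an IC50 was derived.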

[5] = Oral bioavailability in Sprague-Dawley rat at 3 mg/kg measured upto 24 hrs post dose by LC/MS/MS analysis; assay type: ADME, organism-based; conditions: in vivo
[6] = Protein binding in human plasma assessed as free fraction measured after 2 hrs by LC-MS/MS analysis; assay type: ADME, cell-free
[7] = AUC infinity in Sprague-Dawley rat at 3 mg/kg, po measured upto 24 hrs post dose by LC/MS/MS analysis; assay type: ADME, organism-based; design: time < 24 hrs, dose 3 mg/kg, route po; conditions: in vivo
Activin receptor type-1 [8] = target: T2, Activin receptor type-1 (Homo sapiens, UniProt Q04771); assay: Inhibition of human recombinant N-terminal GST tagged ALK2 (147 to end residues) expressed in baculovirus infected in Sf9 cells assessed as loss of peptide phosphorylation activity using peptide substrate in presence of ATP and measured after 3 hrs by HTRF assay
T2 sequence (Q04771 whole entry): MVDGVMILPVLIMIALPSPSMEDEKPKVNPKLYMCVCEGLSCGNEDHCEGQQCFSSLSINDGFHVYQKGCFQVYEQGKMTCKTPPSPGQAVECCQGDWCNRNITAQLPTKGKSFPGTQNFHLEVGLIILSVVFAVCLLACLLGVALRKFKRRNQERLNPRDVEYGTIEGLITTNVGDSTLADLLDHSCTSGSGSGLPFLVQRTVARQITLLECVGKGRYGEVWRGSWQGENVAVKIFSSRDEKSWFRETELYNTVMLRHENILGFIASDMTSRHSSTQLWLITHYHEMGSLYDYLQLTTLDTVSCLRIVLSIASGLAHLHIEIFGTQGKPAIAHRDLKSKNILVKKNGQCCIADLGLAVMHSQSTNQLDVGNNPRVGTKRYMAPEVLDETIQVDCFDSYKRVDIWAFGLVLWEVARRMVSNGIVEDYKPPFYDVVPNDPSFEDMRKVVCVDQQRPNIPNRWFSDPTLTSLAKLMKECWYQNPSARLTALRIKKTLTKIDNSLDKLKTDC
Outline: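 HTRF activity assay measuring loss of ALK2 phosphorylation of a peptide substrate. IC50 values were determined.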

Activin receptor type-1 [9] = target: T2, Activin receptor type-1; assay: Inhibition of ALK2 in human HeLa cells assessed as reduction in BMP-7 induced SMAD1 phosphorylation incubated for 1 hr followed BMP-7 stimulation for 30 mins by HTRF assay; assay type: cell-based
Outline: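 HeLa cells were stimulated with BMP7. Inhibition of BMP7-induced SMAD1 phosphorylation was read by HTRF and an IC50 was derived.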

[10] = Apparent permeability across apical to basolateral side in human Caco-2 cells at 50 uM incubated for 120 mins by LC/MS/MS analysis
hERG (KCNH2) = hERG (KCNH2) (Homo sapiens, UniProt Q12809); assay: Inhibition of human ERG at 1 uM by patch clamp assay relative to control; assay type: toxicity
Outline: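 hERG activity was tested by patch clamp at 1 μM and expressed as percent inhibition.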

Cytochrome P450 2D6 = Cytochrome P450 2D6 (Homo sapiens, UniProt P10635); assay: Inhibition of CYP2D6 (unknown origin); assay type: ADME
Cytochrome P450 2C9 = Cytochrome P450 2C9 (Homo sapiens, UniProt P11712); assay: Inhibition of CYP2C9 (unknown origin); assay type: ADME
[11] = AUC (0 to 24 hrs) in C57BL/6 mouse liver at 10 mg/kg, po; assay type: ADME, organism-based; design: time < 24 hr, dose 10 mg/kg, route po
Outline: (§1)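 Female C57BL/6 mice were given a single oral dose of 10 mg/kg. Compound concentrations in liver and plasma were measured, and AUC was calculated over 0–24 h.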

Cytochrome P450 2C19 = Cytochrome P450 2C19 (Homo sapiens, UniProt P33261); assay: Inhibition of CYP2C19 (unknown origin); assay type: ADME
Cytochrome P450 2C8 = target: T3, Cytochrome P450 2C8 (Homo sapiens, UniProt P10632); assay: Inhibition of CYP2C8 (unknown origin); assay type: ADME
T3 sequence (P10632 whole entry): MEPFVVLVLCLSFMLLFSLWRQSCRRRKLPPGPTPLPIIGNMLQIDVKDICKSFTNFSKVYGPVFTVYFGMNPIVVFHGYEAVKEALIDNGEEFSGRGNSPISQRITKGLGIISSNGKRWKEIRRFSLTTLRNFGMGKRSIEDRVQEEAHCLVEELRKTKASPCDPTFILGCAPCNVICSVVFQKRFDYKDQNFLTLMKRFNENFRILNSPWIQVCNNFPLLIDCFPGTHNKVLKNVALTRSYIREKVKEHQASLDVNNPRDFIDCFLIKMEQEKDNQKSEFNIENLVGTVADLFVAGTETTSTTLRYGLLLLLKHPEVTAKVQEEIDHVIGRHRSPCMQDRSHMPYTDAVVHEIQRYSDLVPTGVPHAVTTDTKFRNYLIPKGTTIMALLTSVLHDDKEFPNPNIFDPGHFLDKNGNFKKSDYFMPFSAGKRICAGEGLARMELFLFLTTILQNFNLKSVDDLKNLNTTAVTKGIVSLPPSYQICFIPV

Cytochrome P450 3A4 = Cytochrome P450 3A4 (Homo sapiens, UniProt P08684); assay: Inhibition of CYP3A4 (unknown origin); assay type: ADME
[12] = AUC (0 to 24 hrs) in C57BL/6 mouse plasma at 10 mg/kg, po; assay type: ADME, organism-based; design: time < 24 hr, dose 10 mg/kg, route po; outline: as §1
Cytochrome P450 2B6 = target: T4, Cytochrome P450 2B6 (Homo sapiens, UniProt P20813); assay: Inhibition of CYP2B6 (unknown origin); assay type: ADME
T4 sequence (P20813 whole entry): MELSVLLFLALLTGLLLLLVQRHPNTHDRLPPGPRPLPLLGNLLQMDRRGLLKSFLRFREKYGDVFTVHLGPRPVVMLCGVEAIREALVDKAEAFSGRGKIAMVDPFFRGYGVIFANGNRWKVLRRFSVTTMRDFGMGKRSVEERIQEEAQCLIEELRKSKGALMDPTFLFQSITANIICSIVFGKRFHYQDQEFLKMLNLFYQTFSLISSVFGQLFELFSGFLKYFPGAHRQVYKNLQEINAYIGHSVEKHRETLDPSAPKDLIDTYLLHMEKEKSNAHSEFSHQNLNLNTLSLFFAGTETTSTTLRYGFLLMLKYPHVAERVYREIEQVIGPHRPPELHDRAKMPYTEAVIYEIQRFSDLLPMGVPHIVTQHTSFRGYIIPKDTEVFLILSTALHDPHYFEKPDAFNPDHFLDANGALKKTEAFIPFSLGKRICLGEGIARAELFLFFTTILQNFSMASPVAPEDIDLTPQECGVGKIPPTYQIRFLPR

Cytochrome P450 1A2 = target: T5, Cytochrome P450 1A2 (Homo sapiens, UniProt P05177); assay: Inhibition of CYP1A2 (unknown origin); assay type: ADME
T5 sequence (P05177 whole entry): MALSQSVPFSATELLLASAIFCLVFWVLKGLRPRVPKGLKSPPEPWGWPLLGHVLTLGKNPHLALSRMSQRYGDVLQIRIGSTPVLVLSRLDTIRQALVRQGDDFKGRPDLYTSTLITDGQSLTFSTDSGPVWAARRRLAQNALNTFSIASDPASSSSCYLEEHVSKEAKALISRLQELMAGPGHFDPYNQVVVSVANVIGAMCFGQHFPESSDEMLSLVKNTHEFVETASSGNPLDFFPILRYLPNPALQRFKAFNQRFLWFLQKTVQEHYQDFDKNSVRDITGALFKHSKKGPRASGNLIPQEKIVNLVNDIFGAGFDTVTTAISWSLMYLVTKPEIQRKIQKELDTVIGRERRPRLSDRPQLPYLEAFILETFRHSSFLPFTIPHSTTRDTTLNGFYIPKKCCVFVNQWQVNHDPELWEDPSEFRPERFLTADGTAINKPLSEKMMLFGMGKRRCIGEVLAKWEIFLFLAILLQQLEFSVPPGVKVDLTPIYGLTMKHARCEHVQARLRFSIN

Mus musculus = assay: In vivo inhibition of ALK2 in C57BL/6 mouse assessed as reduction in hepcidin level in plasma at 10 mg/kg, po measured after 24 hrs post dose; assay type: functional, organism-based
[13] = In vivo inhibition of ALK2 in C57BL/6 mouse assessed as reduction in hepcidin level in plasma at 10 mg/kg, po measured after 4 hrs post dose relative to control; assay type: functional

Sequence of Cytochrome P450 2C9 (P11712 whole entry): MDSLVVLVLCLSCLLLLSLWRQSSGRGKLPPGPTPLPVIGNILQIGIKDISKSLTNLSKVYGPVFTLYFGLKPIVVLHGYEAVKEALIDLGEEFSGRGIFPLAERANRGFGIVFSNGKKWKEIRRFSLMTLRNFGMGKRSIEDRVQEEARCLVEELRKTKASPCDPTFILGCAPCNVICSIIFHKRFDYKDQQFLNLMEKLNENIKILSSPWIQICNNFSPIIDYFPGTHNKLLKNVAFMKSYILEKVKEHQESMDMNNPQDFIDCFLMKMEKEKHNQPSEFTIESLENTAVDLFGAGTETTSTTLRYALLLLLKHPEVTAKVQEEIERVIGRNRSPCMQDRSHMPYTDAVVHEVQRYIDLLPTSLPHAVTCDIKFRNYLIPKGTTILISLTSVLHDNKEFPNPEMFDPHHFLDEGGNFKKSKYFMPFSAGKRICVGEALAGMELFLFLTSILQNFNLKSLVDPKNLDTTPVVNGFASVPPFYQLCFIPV
Sequence of hERG (KCNH2) (Q12809 whole entry): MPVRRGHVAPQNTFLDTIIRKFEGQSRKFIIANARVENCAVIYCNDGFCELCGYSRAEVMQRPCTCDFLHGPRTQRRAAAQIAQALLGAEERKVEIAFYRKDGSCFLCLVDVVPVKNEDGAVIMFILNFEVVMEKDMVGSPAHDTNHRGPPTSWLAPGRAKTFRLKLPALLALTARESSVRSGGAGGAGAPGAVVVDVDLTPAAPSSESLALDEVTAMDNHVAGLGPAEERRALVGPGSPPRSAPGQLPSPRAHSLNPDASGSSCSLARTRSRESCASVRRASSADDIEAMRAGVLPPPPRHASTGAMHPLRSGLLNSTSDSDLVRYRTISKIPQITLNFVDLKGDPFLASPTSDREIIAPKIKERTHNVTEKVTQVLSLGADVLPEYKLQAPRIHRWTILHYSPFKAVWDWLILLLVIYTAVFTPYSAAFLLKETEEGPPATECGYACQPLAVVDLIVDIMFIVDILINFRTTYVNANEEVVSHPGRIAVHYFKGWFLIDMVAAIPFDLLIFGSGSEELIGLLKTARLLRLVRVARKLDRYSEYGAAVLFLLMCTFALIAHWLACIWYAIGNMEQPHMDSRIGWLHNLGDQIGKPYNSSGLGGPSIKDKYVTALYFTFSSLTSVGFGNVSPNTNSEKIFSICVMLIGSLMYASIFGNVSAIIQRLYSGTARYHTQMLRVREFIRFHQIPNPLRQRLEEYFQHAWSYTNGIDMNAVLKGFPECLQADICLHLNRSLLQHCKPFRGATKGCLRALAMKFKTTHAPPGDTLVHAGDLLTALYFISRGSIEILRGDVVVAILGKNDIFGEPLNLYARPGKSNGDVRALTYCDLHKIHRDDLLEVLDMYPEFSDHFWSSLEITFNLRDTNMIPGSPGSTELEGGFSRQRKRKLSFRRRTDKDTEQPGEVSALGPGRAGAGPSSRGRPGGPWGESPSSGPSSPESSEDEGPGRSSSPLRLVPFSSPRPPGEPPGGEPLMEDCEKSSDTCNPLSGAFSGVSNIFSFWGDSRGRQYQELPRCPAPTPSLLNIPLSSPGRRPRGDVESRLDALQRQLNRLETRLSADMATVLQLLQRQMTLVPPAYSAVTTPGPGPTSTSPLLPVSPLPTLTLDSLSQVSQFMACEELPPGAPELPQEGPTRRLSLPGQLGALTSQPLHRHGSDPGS
Sequence of Cytochrome P450 3A4 (P08684 whole entry): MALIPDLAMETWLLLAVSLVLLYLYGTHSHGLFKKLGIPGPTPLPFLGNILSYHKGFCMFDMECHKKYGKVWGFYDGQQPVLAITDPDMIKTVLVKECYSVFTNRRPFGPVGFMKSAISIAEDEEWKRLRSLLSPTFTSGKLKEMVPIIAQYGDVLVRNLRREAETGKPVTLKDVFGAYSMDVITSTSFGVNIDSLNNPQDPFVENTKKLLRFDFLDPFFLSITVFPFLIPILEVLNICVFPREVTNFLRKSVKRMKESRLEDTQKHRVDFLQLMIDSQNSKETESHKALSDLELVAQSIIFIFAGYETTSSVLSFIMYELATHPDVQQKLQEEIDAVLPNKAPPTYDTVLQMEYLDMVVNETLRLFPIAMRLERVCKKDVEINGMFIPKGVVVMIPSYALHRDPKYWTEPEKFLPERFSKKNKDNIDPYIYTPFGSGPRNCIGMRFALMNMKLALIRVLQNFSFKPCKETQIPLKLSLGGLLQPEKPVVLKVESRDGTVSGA
Sequence of Cytochrome P450 2C19 (P33261 whole entry): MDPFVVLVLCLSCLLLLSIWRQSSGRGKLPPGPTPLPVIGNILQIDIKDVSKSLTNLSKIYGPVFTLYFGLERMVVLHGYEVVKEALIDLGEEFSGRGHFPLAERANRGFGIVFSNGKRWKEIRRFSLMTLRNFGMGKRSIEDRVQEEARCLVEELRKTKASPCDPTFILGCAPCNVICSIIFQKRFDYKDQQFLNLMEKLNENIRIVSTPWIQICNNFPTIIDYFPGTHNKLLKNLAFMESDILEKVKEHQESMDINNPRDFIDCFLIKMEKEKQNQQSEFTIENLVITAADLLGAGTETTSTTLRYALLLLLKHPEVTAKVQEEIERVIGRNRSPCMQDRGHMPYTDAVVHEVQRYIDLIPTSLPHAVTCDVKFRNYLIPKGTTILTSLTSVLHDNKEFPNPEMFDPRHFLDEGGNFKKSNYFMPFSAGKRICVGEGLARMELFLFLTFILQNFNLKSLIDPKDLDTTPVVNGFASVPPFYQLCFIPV
Sequence of Cytochrome P450 2D6 (P10635 whole entry): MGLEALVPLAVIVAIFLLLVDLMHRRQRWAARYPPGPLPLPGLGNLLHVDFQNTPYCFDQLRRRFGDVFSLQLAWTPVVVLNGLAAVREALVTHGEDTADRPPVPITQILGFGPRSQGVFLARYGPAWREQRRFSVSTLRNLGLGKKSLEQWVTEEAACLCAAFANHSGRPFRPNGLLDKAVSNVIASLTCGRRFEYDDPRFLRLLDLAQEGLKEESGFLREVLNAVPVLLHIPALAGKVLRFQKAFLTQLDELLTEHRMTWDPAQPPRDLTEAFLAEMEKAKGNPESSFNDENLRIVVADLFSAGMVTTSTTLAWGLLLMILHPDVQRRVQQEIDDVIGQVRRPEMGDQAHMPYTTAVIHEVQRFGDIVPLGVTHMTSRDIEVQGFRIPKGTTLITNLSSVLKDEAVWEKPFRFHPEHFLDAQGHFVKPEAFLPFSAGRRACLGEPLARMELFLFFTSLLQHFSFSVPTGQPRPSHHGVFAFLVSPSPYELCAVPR

SMILES: C[C@@H]1CN(c2ccc(-c3n[nH]c4cnc(N5[C@H](C)CN(C(=O)N6CCCC6)C[C@@H]5C)nc34)cn2)CCN1
half-life [1]: 3.8 h | Vdss [2]: 9.2 L/kg | CLint scaled at 1 µM [3]: 18.3 mL/min/kg | Cmax [4]: 151 nM | pIC50 (Hepcidin): 7.55 | bioavailability [5]: 46% | fraction unbound at 2 h [6]: 0.043 | AUC(0-inf) [7]: 0.669 µM·h

SMILES: C[C@@H]1CN(c2ccc(-c3n[nH]c4cnc(N5[C@H](C)CNC[C@@H]5C)nc34)cn2)CCN1
pIC50 (Activin receptor type-1 [8]): 6.10

SMILES: C[C@@H]1CN(c2ccc(-c3n[nH]c4cnc(N5CCCCC5)nc34)cn2)CCN1
pIC50 (Activin receptor type-1 [8]): 8.09

SMILES: C[C@@H]1CN(c2ccc(-c3n[nH]c4ccc(N5CCCCC5)nc34)cn2)CCN1
pIC50 (Activin receptor type-1 [8]): 7.02 | pIC50 (Activin receptor type-1 [9]): < 5.52

SMILES: C[C@@H]1CN(c2ccc(-c3n[nH]c4cnc(N5[C@H](C)COC[C@@H]5C)nc34)cn2)CCN1
pIC50 (Activin receptor type-1 [8]): 7.64 | pIC50 (Activin receptor type-1 [9]): 6.61

Further lines, with some results ahead:

pIC50 (Activin receptor type-1 [8]): 8.31 | pIC50 (Activin receptor type-1 [9]): 6.67
SMILES: CCOC(=O)N1C[C@@H](C)N(c2ncc3[nH]nc(-c4ccc(N5CCN[C@H](C)C5)nc4)c3n2)[C@@H](C)C1

pIC50 (Hepcidin): 7.24
SMILES: COC(=O)N1C[C@@H](C)N(c2ncc3[nH]nc(-c4ccc(N5CCN(C)CC5)nc4)c3n2)[C@@H](C)C1

Papp A→B at 2 h, 50 µM [10]: 4.5 ×10⁻⁶ cm/s | half-life [1]: 5.7 h | Vdss [2]: 7.6 L/kg | pIC50 (Cytochrome P450 2D6): < 4.60 | pIC50 (Cytochrome P450 2C9): < 4.60 | AUC(0-t) at 24 h [11]: 376 µM·h | pIC50 (Activin receptor type-1 [8]): 9.01 | pIC50 (Cytochrome P450 2C19): < 4.60 | pIC50 (Cytochrome P450 2C8): < 4.60 | CLint scaled at 1 µM [3]: 16.7 mL/min/kg | pIC50 (Cytochrome P450 3A4): < 4.60 | Cmax [4]: 434 nM | pIC50 (Hepcidin): 7.47 | AUC(0-t) at 24 h [12]: 26.2 µM·h | pIC50 (Cytochrome P450 2B6): < 4.60 | bioavailability [5]: 85% | fraction unbound at 2 h [6]: 0.043 | pIC50 (Cytochrome P450 1A2): < 4.60 | pIC50 (Activin receptor type-1 [9]): 7.21 | AUC(0-inf) [7]: 4.05 µM·h
SMILES: COC(=O)N1C[C@@H](C)N(c2ncc3[nH]nc(-c4ccc(N5CCN(C)CC5)cc4)c3n2)[C@@H](C)C1
inhibition at 1 µM (hERG (KCNH2)): < 1% | inhibition (Mus musculus): Active | inhibition in vivo at 10 mg/kg [13]: 80%
